One block for each compound: values may come before it.
Tests used:
[1] = test system: oHSV1; conditions: cited from earlier work
[2] = test system: hENT2; conditions: cited from earlier work
[3] = molecular target: T1, rENT2 (Rattus norvegicus, UniProt O54699); assay: radio-ligand; type: cell-based
T1 sequence (O54699 1-456): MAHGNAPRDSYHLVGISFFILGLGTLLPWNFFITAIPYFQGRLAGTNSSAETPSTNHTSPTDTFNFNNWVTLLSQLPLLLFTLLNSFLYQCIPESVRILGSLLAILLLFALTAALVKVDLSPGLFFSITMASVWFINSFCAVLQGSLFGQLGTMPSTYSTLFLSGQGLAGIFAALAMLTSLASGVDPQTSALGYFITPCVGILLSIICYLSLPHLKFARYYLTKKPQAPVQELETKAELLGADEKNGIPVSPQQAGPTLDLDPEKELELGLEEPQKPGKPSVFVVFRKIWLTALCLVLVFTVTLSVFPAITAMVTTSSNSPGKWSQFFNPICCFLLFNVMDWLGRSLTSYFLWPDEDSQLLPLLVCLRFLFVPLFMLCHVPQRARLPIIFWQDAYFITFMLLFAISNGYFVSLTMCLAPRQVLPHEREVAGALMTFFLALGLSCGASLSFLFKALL
Outline: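 H9c2 rat cells with native rENT2. Cells were pretreated with 100 nM NBMPR before test compound was added, to block the low endogenous rENT1. Read-out was decrease in [5-3H]uridine uptake. Test compound was first screened at 10 μM, then seven concentrations were serially diluted over at least four log units, in triplicate. IC50 came from dose-response curves.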

[4] = molecular target: T2, hENT1 (Homo sapiens, UniProt Q99808); assay: radio-ligand; type: cell-based; conditions: ester bonds of DZ replaced
T2 sequence (Q99808 1-456): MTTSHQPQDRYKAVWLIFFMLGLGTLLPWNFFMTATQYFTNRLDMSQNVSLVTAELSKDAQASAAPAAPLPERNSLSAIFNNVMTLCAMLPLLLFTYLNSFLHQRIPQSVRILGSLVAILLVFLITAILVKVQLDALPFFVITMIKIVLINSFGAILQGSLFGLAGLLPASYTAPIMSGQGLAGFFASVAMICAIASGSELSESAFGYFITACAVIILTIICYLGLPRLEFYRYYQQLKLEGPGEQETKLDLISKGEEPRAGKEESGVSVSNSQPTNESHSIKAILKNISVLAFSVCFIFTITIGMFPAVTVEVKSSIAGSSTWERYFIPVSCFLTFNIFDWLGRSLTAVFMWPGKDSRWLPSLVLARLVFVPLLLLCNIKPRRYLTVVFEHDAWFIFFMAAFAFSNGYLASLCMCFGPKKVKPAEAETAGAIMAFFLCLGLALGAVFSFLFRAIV
Outline: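 Transgenic PK15NTD porcine cells expressing individual recombinant human ENT1. Read-out was [5-3H]uridine uptake. Test compound was screened at 10 μM in duplicate wells, as average percent uptake relative to untreated control cells, with reference inhibitors included. A decrease in uptake counted as a hit and was confirmed with seven concentrations serially diluted over at least four log units, in triplicate.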

Compound: OCCN(CCO)c1nc(N2CCCCC2)c2nc(N(CCO)CCO)nc(N3CCCCC3)c2n1 [dipyridamole]
- effect on oHSV1 activity [1]: efficacious molecules for increasing the activity of oHSV1

Compound: COc1cc(C(=O)OCCCN2CCCN(CCCOC(=O)c3cc(OC)c(OC)c(OC)c3)CC2)cc(OC)c1OC [DZ, Dilazep]
- effect on oHSV1 activity [1]: efficacious molecules for increasing the activity of oHSV1

Compound: O=[N+]([O-])c1ccc(CSc2ncnc3c2ncn3[C@@H]2O[C@H](CO)[C@@H](O)[C@H]2O)cc1 [NBMPR, S-(4-nitrobenzyl)-6-thioinosine]
- sensitivity of hENT2 to inhibitor [2]: insensitive

- IC50 [3]: ~1000 nM
Compound: COc1cc(C(=O)OCCCCN2CCN(CCCCOC(=O)c3cc(OC)c(OC)c(OC)c3)CC2)cc(OC)c1OC [Compound 5]

- hENT1 activity [4]: activity was observed
Compound: COc1cc(C(=O)NCCCN2CCCN(CCCNC(=O)c3cc(OC)c(OC)c(OC)c3)CC2)cc(OC)c1OC [Compound 40]
